Here are results for 1 molecule from ChEMBL document CHEMBL4049449, “Discovery of a Novel Class of Survival Motor Neuron 2 Splicing Modifiers for the Treatment of Spinal Muscular Atrophy” (J Med Chem, 2017).

Values after ≈ are worked out from the molar mass of the structure shown. Bounds are passed on as bounds.

In data set [1] the test system is Salmonella typhimurium. In words: Genotoxicity in Salmonella typhimurium TA1535 in presence of rat liver S9 fraction by Ames test. In kind it is toxicity. As to conditions: salmonella enterica subsp. enterica serovar typhimurium. In outline:
(§1)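 Ames plate incorporation: strains grown overnight at 37 °C in nutrient broth (TA102 with 0.3 μg/mL tetracycline). Compound at 20–2000 μg/plate in top agar with histidine/biotin, plus rat liver S9 mix (NADP, glucose 6-phosphate, KCl, MgCl2, pH 7.4 phosphate). Vogel–Bonner plates incubated 37 °C, 2 days; colonies counted by image analysis. Positive: dose-dependent ≥2-fold (TA1535, TA98) or ≥1.5-fold (TA97, TA100, TA102) rise over background.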

The test system of data set [2] is Salmonella typhimurium. In words: Genotoxicity in Salmonella typhimurium TA97 in presence of rat liver S9 fraction by Ames test. The data set is classed as toxicity. As to conditions: salmonella enterica subsp. enterica serovar typhimurium. A digest of the protocol:
as §1

Data set [3] deals with Salmonella typhimurium. The data set can be described thus: Genotoxicity in Salmonella typhimurium TA98 in presence of rat liver S9 fraction by Ames test. In kind it is toxicity. Particulars: salmonella enterica subsp. enterica serovar typhimurium. In outline: as §1
For data set [4], the system named is Salmonella typhimurium. The data set can be described thus: Genotoxicity in Salmonella typhimurium TA100 in presence of rat liver S9 fraction by Ames test. In kind it is toxicity. As to conditions: salmonella enterica subsp. enterica serovar typhimurium. A digest of the protocol: as §1
In data set [5] the test system is Salmonella typhimurium. In words: Genotoxicity in Salmonella typhimurium TA102 in presence of rat liver S9 fraction by Ames test. The data set is classed as toxicity. As to conditions: salmonella enterica subsp. enterica serovar typhimurium. In outline:
as §1

Data set [6] in a line: Glutathione reactivity assessed as GSH adduct formation.
The next data set concerns the target hERG (KCNH2) (Homo sapiens, UniProt Q12809). The data set can be described thus: Inhibition of human ERG channel.
The next data set has as its target Cytochrome P450 3A4 (Homo sapiens, UniProt P08684). In words: Inhibition of CYP3A4 (unknown origin). The data set is classed as ADME.
The next data set concerns the target Cytochrome P450 2D6 (Homo sapiens, UniProt P10635). In words: Inhibition of CYP2D6 (unknown origin). The data set is classed as ADME.
The target in another data set is Cytochrome P450 2C9 (Homo sapiens, UniProt P11712). The data set can be described thus: Inhibition of CYP2C9 (unknown origin). The data set is classed as ADME.
Data set [7] in a line: Solubility of the compound in phosphate buffer solution at pH 6.5 by HPLC-UV analysis. In kind it is physicochemical. In outline:
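Lysa: duplicate samples from 10 mM DMSO stocks, DMSO evaporated, residue taken up in 0.05 M phosphate buffer pH 6.5, stirred 1 h, shaken 2 h, left overnight, filtered. Filtrate and its 1/10 dilution were read by direct UV or HPLC-UV against a four-point calibration; range 0–666 μg/mL for MW 500.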

Data set [8] is described as follows: Permeability of the compound by PAMPA. The data set is classed as physicochemical. Particulars: read-out: permeability. In outline: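 Parallel artificial membrane permeability: phospholipid-coated filter plate sandwiched between donor compound/buffer and acceptor buffer. Donor concentration at start was compared with donor and acceptor concentrations at end time, giving Pe (10−6 cm/s); membrane retention was also determined.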

Data set [9] can be described thus: Octanol-phosphate buffer partition co-efficient, log D of the compound at pH 7.4 after 24 hrs by shake flask method. In kind it is physicochemical. A digest of the protocol:
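CAMDIS shake-flask variant: PVDF membranes impregnated with 1-octanol dipped in 25 mM phosphate buffer pH 7.4 containing compound, shaken 24 h at 23 °C. Two octanol/water ratios were run for hydrophilic or lipophilic compounds. Aqueous concentration was measured by LC/MS with and without octanol, and log D was calculated from the difference and the phase ratio.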

The species named for data set [10] is Homo sapiens. In words: Modulation of patient derived full length SMN2 pre mRNA splicing assessed as inclusion of exon 7.
The species named for data set [11] is Homo sapiens. In words: Modulation of patient derived full length SMN2 pre mRNA splicing assessed as restoration of functional SMN2 to protein level.
The test system of data set [12] is Plasma. The data set can be described thus: Drug metabolism in human plasma assessed as amide bond hydrolysis at 1 uM after 15 to 300 mins by LC-MS/MS analysis. The data set is classed as ADME, cell-free.
Data set [13] relates to Plasma. The data set can be described thus: Drug metabolism in mouse plasma assessed as amide bond hydrolysis at 1 uM after 15 to 300 mins by LC-MS/MS analysis. The data set is classed as ADME, cell-free.
The subject of data set [14] is Plasma. In words: Drug metabolism in rat plasma assessed as amide bond hydrolysis at 1 uM after 15 to 300 mins by LC-MS/MS analysis. The data set is classed as ADME, cell-free.
Data set [15] is described as follows: Stability at various pH levels assessed as amide bond hydrolysis. In kind it is physicochemical.

Chain of Cytochrome P450 2C9 (P11712 whole entry): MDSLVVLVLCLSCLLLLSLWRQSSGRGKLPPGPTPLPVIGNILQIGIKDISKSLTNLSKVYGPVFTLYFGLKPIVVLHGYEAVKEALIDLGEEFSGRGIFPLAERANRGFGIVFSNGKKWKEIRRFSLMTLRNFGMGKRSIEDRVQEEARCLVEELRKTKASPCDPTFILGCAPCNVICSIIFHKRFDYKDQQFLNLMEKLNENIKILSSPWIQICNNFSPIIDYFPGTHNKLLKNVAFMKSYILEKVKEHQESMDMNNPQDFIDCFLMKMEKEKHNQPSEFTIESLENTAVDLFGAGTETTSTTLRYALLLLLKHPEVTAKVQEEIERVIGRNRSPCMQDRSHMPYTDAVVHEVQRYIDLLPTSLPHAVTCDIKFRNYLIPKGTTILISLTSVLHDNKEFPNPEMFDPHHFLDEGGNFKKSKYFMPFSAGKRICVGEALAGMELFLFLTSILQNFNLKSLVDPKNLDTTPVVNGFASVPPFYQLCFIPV
Chain of Cytochrome P450 2D6 (P10635 whole entry): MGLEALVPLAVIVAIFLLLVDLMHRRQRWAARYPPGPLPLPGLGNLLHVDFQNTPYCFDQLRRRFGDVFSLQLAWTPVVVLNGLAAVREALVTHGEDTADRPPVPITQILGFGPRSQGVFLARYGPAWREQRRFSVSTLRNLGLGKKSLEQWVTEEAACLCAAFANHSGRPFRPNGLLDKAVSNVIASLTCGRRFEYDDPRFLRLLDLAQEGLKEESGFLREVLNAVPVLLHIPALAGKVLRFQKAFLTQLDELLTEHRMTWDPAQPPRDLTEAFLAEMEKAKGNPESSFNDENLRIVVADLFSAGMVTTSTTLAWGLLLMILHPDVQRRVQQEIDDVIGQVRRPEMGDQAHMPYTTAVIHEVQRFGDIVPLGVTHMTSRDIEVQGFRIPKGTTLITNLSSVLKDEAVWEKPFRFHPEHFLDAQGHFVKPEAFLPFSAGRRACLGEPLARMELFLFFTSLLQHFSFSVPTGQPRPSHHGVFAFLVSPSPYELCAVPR
Chain of Cytochrome P450 3A4 (P08684 whole entry): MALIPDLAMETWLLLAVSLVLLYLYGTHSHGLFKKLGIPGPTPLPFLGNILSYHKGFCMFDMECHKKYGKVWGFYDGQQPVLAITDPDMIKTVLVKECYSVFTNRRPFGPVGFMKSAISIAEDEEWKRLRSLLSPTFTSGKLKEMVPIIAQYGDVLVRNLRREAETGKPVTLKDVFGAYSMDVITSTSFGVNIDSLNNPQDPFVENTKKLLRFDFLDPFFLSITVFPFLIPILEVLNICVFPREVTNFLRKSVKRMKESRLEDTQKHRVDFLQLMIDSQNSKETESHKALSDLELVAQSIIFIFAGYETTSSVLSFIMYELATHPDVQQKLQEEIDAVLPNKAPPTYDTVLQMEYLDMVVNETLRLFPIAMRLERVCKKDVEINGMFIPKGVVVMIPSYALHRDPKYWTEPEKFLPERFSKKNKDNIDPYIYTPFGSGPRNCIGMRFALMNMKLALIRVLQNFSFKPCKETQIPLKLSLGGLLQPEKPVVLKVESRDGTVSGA
Chain of hERG (KCNH2) (Q12809 whole entry): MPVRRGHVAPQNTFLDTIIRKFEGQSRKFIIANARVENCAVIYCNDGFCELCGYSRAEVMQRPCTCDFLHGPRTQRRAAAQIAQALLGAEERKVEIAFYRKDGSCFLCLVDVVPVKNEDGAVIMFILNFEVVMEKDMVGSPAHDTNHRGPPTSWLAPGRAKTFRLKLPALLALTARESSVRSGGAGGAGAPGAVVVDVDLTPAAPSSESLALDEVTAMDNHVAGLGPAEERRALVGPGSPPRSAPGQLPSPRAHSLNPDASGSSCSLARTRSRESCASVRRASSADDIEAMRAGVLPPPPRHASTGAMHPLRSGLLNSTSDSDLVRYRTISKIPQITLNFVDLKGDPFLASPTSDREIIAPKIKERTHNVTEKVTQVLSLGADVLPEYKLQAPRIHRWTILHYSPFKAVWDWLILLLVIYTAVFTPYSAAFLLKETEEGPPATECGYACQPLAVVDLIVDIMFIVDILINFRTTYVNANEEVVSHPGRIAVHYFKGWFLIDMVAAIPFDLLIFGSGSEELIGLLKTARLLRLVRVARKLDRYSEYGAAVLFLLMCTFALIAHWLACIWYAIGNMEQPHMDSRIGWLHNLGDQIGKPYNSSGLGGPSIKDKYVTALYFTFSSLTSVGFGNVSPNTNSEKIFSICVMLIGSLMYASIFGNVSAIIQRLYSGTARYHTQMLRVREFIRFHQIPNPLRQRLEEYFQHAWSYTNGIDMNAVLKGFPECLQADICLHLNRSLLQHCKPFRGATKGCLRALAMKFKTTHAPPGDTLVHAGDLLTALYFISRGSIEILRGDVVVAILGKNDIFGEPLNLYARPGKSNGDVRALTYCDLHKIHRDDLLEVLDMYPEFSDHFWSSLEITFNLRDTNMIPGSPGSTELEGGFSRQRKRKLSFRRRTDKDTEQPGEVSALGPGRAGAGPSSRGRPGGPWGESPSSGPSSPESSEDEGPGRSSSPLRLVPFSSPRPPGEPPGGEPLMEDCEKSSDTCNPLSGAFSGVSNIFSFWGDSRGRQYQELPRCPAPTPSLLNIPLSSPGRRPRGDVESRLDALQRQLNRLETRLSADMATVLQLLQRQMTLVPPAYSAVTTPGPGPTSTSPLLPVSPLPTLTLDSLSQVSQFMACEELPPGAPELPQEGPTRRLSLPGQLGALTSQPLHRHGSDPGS

On to `Cc1cn2cc(NC(=O)c3ccc(N4CCN(C)CC4)cc3)nc2c(C)n1`, for which the Activity result with Salmonella typhimurium [1], with Salmonella typhimurium [2], with Salmonella typhimurium [3], with Salmonella typhimurium [4] and in the data set on Salmonella typhimurium [5] was “Non-Toxic” in each case. Further, the Stability result (in data set [6]; with Plasma [12]; in the data set on Plasma [13]; with Plasma [14]; in [15]) was “Stable” each time. The molecule further yielded an IC20 on hERG (KCNH2) greater than 10 µM. Further, the IC50 at Cytochrome P450 3A4, against Cytochrome P450 2D6 and on Cytochrome P450 2C9 was greater than 50 µM throughout. Further, the solubility in data set [7] is 111 µg/mL (≈ 305 µM). Besides, the Papp in [8] worked out at 2.38 ×10⁻⁶ cm/s. Further, the logD at 24 h in [9] was found to be 2. Besides, the figures for the EC1.5 in the data set filed under Homo sapiens [10] and in the data set filed under Homo sapiens [11] were 660 nM and 3.95 µM, respectively.
